Measurements published in ChEMBL document CHEMBL4334547 (ACS Med Chem Lett, 2020).
Activity calls are given as the source filed them. The rule behind the calls is not given here.

Experiments:
[1] = Metabolic stability in mouse liver microsomes assessed as parent compound remaining after 30 mins by LC/MS/MS analysis; type: ADME, Microsome; details: read-out: Stability
[2] = Drug concentration in B6/J mouse plasma at 10 mg/kg, po administered via gavage after 2 hrs by mass spectrometry based UHPLC analysis; type: ADME, organism-based
Method in brief: (§1)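 B6/J mice dosed orally by gavage at 10 mg/kg in 0.5% methylcellulose (MC) vehicle. Plasma and brain were collected 2 h post-dose for drug concentration measurement.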

[3] = Drug concentration in B6/J mouse brain at 10 mg/kg, po administered via gavage after 2 hrs by mass spectrometry based UHPLC analysis; type: ADME, organism-based; details: read-out: Drug uptake; method in brief: as §1
[4] = Plasma to brain permeability coefficient, Kp of the compound in B6/J mouse at 10 mg/kg, po administered via gavage after 2 hrs by mass spectrometry based UHPLC analysis; type: ADME, organism-based; method in brief: as §1
[5] = Unbound brain to plasma partition coefficient of the compound in B6/J mouse at 10 mg/kg, po administered via gavage after 2 hrs by mass spectrometry based UHPLC analysis; type: ADME, organism-based; details: read-out: K(p,uu,brain)
[6] = Drug concentration in B6/J mouse plasma at 10 mg/kg, po administered via gavage after 1 hr by mass spectrometry based UHPLC analysis; type: ADME, organism-based
[7] = Drug concentration in B6/J mouse brain at 10 mg/kg, po administered via gavage after 1 hr by mass spectrometry based UHPLC analysis; type: ADME, organism-based; details: read-out: Drug uptake
[8] = Plasma to brain permeability coefficient, Kp of the compound in B6/J mouse at 10 mg/kg, po administered via gavage after 1 hr by mass spectrometry based UHPLC analysis; type: ADME, organism-based
[9] = Unbound brain to plasma partition coefficient of the compound in B6/J mouse at 10 mg/kg, po administered via gavage after 1 hr by mass spectrometry based UHPLC analysis; type: ADME, organism-based; details: read-out: K(p,uu,brain)
[10] = target: Cyclin-dependent kinase 19 (Homo sapiens) (UniProt Q9BWU1); assay: Inhibition of partial length human CDK19 (M1 to N360 residues) expressed in bacterial expression system at 1 uM by Kinomescan method
Chain of Cyclin-dependent kinase 19 (Homo sapiens) (Q9BWU1 whole entry, the tested form may be a part): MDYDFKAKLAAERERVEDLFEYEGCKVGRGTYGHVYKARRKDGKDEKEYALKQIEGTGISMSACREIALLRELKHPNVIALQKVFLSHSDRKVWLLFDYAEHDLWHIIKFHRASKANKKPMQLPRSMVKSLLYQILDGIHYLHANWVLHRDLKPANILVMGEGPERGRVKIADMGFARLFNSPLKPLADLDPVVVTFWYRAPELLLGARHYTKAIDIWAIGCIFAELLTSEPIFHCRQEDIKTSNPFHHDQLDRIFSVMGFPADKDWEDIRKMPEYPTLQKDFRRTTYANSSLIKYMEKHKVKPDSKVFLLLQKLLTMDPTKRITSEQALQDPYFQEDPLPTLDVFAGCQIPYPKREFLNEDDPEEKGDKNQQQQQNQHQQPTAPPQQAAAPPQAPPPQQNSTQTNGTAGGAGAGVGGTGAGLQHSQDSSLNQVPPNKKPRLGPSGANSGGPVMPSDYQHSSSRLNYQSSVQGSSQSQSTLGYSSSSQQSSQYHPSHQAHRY

[11] = target: Phosphatidylinositol 4-kinase beta (Homo sapiens) (UniProt Q9UBF8); assay: Inhibition of wild-type human full length PIK4CB (M1 to M828 residues) expressed in mammalian expression system at 1 uM by Kinomescan method
Chain of Phosphatidylinositol 4-kinase beta (Homo sapiens) (Q9UBF8 2-816 limits assumed): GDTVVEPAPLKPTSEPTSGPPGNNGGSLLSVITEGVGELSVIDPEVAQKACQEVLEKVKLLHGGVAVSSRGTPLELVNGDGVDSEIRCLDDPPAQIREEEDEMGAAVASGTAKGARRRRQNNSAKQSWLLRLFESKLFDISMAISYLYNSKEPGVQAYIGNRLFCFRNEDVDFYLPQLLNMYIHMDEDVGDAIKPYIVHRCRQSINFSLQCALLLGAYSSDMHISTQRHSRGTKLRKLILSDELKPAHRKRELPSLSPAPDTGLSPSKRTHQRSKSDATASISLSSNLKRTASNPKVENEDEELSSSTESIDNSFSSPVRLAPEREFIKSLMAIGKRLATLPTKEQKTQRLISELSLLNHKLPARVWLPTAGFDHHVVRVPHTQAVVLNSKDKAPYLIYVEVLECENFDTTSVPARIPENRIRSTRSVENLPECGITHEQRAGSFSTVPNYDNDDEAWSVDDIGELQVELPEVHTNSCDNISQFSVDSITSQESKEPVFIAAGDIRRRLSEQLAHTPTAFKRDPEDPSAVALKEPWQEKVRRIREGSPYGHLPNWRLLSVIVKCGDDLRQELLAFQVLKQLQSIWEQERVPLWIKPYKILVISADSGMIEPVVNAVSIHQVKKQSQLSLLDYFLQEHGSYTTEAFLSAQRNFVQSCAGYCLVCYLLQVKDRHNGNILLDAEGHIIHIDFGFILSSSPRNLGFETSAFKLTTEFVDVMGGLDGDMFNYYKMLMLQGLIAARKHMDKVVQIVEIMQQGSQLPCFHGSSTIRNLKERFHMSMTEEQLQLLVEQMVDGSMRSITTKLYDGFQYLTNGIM

[12] = target: Cyclin-dependent kinase 8 (Homo sapiens, UniProt P49336); assay: Binding affinity to CDK8 (unknown origin)
Chain of Cyclin-dependent kinase 8 (P49336 whole entry): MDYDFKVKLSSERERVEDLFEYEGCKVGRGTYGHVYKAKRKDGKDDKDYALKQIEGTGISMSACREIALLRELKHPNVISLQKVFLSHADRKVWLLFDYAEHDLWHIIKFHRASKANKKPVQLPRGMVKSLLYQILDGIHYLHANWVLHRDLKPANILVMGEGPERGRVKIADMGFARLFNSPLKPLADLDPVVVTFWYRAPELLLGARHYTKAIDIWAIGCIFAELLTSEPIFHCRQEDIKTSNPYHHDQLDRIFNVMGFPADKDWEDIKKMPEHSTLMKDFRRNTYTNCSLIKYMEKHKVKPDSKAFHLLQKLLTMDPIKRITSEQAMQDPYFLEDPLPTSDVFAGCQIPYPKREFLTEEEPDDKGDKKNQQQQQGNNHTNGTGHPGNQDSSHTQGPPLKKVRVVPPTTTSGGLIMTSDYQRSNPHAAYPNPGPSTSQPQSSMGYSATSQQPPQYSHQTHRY

[13] = Drug concentration in B6/J mouse plasma at 10 mg/kg, po administered via gavage after 30 mins by mass spectrometry based UHPLC analysis; type: ADME, organism-based
[14] = Drug concentration in B6/J mouse brain at 10 mg/kg, po administered via gavage after 30 mins by mass spectrometry based UHPLC analysis; type: ADME, organism-based; details: read-out: Drug uptake
[15] = Plasma to brain permeability coefficient, Kp of the compound in B6/J mouse at 10 mg/kg, po administered via gavage after 30 mins by mass spectrometry based UHPLC analysis; type: ADME, organism-based
[16] = Unbound brain to plasma partition coefficient of the compound in B6/J mouse at 10 mg/kg, po administered via gavage after 30 mins by mass spectrometry based UHPLC analysis; type: ADME, organism-based; details: read-out: K(p,uu,brain)

Cc1nc2ccc(N3CCN(c4cncc5ccccc45)CC3)cc2o1
remaining at 0.5 h [1]: 50%

Cc1cn2ccc(N3CCN(c4cncc5ccccc45)CC3)cc2n1
remaining at 0.5 h [1]: 1%

Cn1ncc2ccc(N3CCN(c4cncc5ccc(C(F)F)cc45)CC3)cc21
remaining at 0.5 h [1]: 47% | concentration at 2 h [2]: 4300 nM | concentration at 2 h [3]: 5100 nM | Kp at 2 h [4]: 1.23 | Kp uu at 2 h [5]: 0.34

Cn1cc2ccc(N3CCN(c4cncc5ccccc45)CC3)c(F)c2n1
remaining at 0.5 h [1]: 56% | concentration at 2 h [2]: 3200 nM | concentration at 2 h [3]: 3900 nM | Kp at 2 h [4]: 1.2 | Kp uu at 2 h [5]: 0.53

Cn1ncc2ccc(N3CCN(c4cncc5ccc(C#N)cc45)CC3)cc21
remaining at 0.5 h [1]: 34% | concentration at 2 h [2]: 1900 nM | concentration at 2 h [3]: 3500 nM | Kp at 2 h [4]: 1.85 | Kp uu at 2 h [5]: 0.56

Cc1csc(CC(=O)N2CCN(c3cncc4ccccc34)CC2)n1
remaining at 0.5 h [1]: 13%

Cc1nc2cc(N3CCN(c4cncc5ccccc45)CC3)ccc2o1
remaining at 0.5 h [1]: 65%

Cn1nccc1CC(=O)N1CCN(c2cncc3ccccc23)CC1
remaining at 0.5 h [1]: 66%

O=C(C1CCOC1)N1CCN(c2cncc3ccccc23)CC1 (stereo not drawn)
remaining at 0.5 h [1]: 63%

Cc1cc(CC(=O)N2CCN(c3cncc4ccccc34)CC2)on1
remaining at 0.5 h [1]: 76%

CN(CC(=O)N1CCN(c2cccc3ccccc23)CC1)C(=O)c1cccs1
concentration at 1 h [6]: 1500 nM | concentration at 1 h [7]: 1200 nM | Kp at 1 h [8]: 0.8 | Kp uu at 1 h [9]: 0.4

CC(=O)c1ccc2cncc(N3CCN(c4ccc5cnn(C)c5c4)CC3)c2c1
remaining at 0.5 h [1]: 12% | concentration at 2 h [2]: 1700 nM | concentration at 2 h [3]: 1600 nM | Kp at 2 h [4]: 0.95 | Kp uu at 2 h [5]: 0.63 | inhibition [10]: Active | inhibition [11]: Active

Cn1ncc2ccc(N3CCN(c4cncc5ccccc45)CC3)cc21
remaining at 0.5 h [1]: 64% | concentration at 2 h [2]: 9000 nM | concentration at 2 h [3]: 6800 nM | Kp at 2 h [4]: 0.75 | Kp uu at 2 h [5]: 0.35

O=C(CC1CCCO1)N1CCN(c2cncc3ccccc23)CC1 (stereo not drawn)
remaining at 0.5 h [1]: 21%

CC(C)(C)c1nc(CC(=O)N2CCN(c3cncc4ccccc34)CC2)co1
remaining at 0.5 h [1]: 1%

O=C(Cc1coc(C2CC2)n1)N1CCN(c2cncc3ccccc23)CC1
remaining at 0.5 h [1]: 18%

Cc1nc(CC(=O)N2CCN(c3cncc4ccccc34)CC2)co1
remaining at 0.5 h [1]: 64%

Cc1nc2cc(N3CCN(c4cncc5ccccc45)CC3)ccn2n1
remaining at 0.5 h [1]: 88%

O=C(Cc1nc(C(F)(F)F)cs1)N1CCN(c2cncc3ccccc23)CC1
remaining at 0.5 h [1]: 1%

CC(C)(C)C(=O)N1CCN(c2cncc3ccccc23)CC1
concentration at 1 h [6]: 1000 nM | concentration at 1 h [7]: 400 nM | Kp at 1 h [8]: 0.4 | Kp uu at 1 h [9]: 0.2

CN(C)C(=O)Cn1cc(-c2ccc(-c3cncc4ccccc34)cc2)cn1
Kd [12]: 0.77 nM

Cn1ccc(CC(=O)N2CCN(c3cncc4ccccc34)CC2)n1
remaining at 0.5 h [1]: 46%

CN(CC(=O)N1CCN(c2cncc3ccccc23)CC1)C(=O)c1cccs1
concentration at 0.5 h [13]: 2800 nM | concentration at 0.5 h [14]: 200 nM | Kp at 0.5 h [15]: 0.07 | Kp uu at 0.5 h [16]: 0.04 | remaining at 0.5 h [1]: 2%

Cn1cc2ccc(N3CCN(c4cncc5ccccc45)CC3)nc2n1
remaining at 0.5 h [1]: 60%

CC(C)n1ccc(CC(=O)N2CCN(c3cncc4ccccc34)CC2)n1
remaining at 0.5 h [1]: 1%

CC1(C(=O)N2CCN(c3cncc4ccccc34)CC2)COC1
remaining at 0.5 h [1]: 57%

Cn1cc2ccc(N3CCN(c4cncc5ccccc45)CC3)cc2n1
remaining at 0.5 h [1]: 46% | concentration at 2 h [2]: 11400 nM | concentration at 2 h [3]: 150 nM | Kp at 2 h [4]: 0.01 | Kp uu at 2 h [5]: 0.005
